Broadly, the IC50 is the concentration that gives 50% inhibition.

The values below come from ChEMBL document CHEMBL2311303, “Synthesis and anticancer activity of a novel series of 9-O-substituted berberine derivatives: a lipophilic substitute role” (Bioorg Med Chem Lett, 2013).

Calls of active or inactive are those of the source. The calls are words filed in the database; no cut-off is given here.

In assay [1] the test system is HepG2. Nature of the assay: Cytotoxicity against human HepG2 cells after 24 hrs by MTT assay. The format is functional, cell-based. Conditions: HepG2, 24 h.
The subject of assay [2] is HT-29. Kind of assay: Cytotoxicity against human HT-29 cells after 24 hrs by MTT assay. It counts as functional, cell-based. As to conditions: HT-29, 24 h. (In general: Tetrazolium dyes change colour on reduction, which living cells bring about.)
The subject of assay [3] is HepG2. Nature of the assay: Cytotoxicity against human HepG2 cells after 48 hrs by MTT assay. The format is functional, cell-based. As to conditions: HepG2, 48 h.
In assay [4] the test system is HT-29. Nature of the assay: Cytotoxicity against human HT-29 cells after 48 hrs by MTT assay. It counts as functional, cell-based. As to conditions: HT-29, 48 h.
The test system of assay [5] is HepG2. Nature of the assay: Induction of apoptosis in human HepG2 cells assessed as viable cells at 0.5 uM after 24 hrs using annexin-V/FITC/propidium iodide staining by flow cytometry analysis (reference value: 94.29%). It counts as functional. Conditions: HepG2, 24 h, read-out: Activity. The procedure, abridged:
(§1)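 HepG2 cells exposed for 24 h to 0.25, 0.5 or 1.0 µM, with vehicle alone as control. Cells then double-stained with annexin V-FITC/PI and analysed by flow cytometry. Quadrant read-out: annexin V-positive/PI-negative cells counted as early apoptotic.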
(In general: Flow cytometry measures light scatter and fluorescence of single cells or particles in a stream.)

Assay [6] deals with HepG2. Nature of the assay: Induction of apoptosis in human HepG2 cells assessed as late apoptotic cells at 0.25 uM after 24 hrs using annexin-V/FITC/propidium iodide staining by flow cytometry analysis (reference value: 3.16%). It counts as functional. The essentials:
as §1

The test system of assay [7] is HepG2. Kind of assay: Induction of apoptosis in human HepG2 cells assessed as necrotic cells at 0.25 uM after 24 hrs using annexin-V/FITC/propidium iodide staining by flow cytometry analysis (reference value: 0.51%). It counts as functional. The essentials:
as §1

Assay [8] concerns HepG2. Kind of assay: Induction of apoptosis in human HepG2 cells assessed as early apoptotic cells at 1 uM after 24 hrs using annexin-V/FITC/propidium iodide staining by flow cytometry analysis (reference value: 2.05%). The format is functional. The essentials: as §1
Assay [9] has as its system HepG2. Kind of assay: Induction of apoptosis in human HepG2 cells assessed as late apoptotic cells at 0.5 uM after 24 hrs using annexin-V/FITC/propidium iodide staining by flow cytometry analysis (reference value: 3.16%). The format is functional. The procedure, abridged:
as §1

Assay [10] deals with HepG2. Nature of the assay: Induction of apoptosis in human HepG2 cells assessed as early apoptotic cells at 0.25 uM after 24 hrs using annexin-V/FITC/propidium iodide staining by flow cytometry analysis (reference value: 2.05%). The format is functional. The procedure, abridged:
as §1

Assay [11] relates to HepG2. Nature of the assay: Induction of apoptosis in human HepG2 cells assessed as necrotic cells at 1 uM after 24 hrs using annexin-V/FITC/propidium iodide staining by flow cytometry analysis (reference value: 0.51%). The format is functional. The procedure, abridged: as §1
For assay [12], the system named is HepG2. Kind of assay: Induction of apoptosis in human HepG2 cells assessed as viable cells at 0.25 uM after 24 hrs using annexin-V/FITC/propidium iodide staining by flow cytometry analysis (reference value: 94.29%). It counts as functional. Conditions: HepG2, 24 h, read-out: Activity. The procedure, abridged: as §1
Assay [13] deals with HepG2. Nature of the assay: Induction of apoptosis in human HepG2 cells assessed as morphological changes at 20 uM after 24 hrs using Hoechst 33258 staining by fluorescence microscopic analysis. It counts as functional, cell-based. The essentials: (§2)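 HepG2 cells left untreated or exposed for 24 h, at 20 µM or at 0.5 or 1.0 µM depending on compound. Cells then stained with Hoechst 33258 and nuclear morphology examined by fluorescence microscopy at ×400.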

Assay [14] concerns HepG2. Nature of the assay: Induction of apoptosis in human HepG2 cells assessed as viable cells at 1 uM after 24 hrs using annexin-V/FITC/propidium iodide staining by flow cytometry analysis (reference value: 94.29%). The format is functional. As to conditions: HepG2, 24 h, read-out: Activity. The procedure, abridged:
as §1

Assay [15] has as its system HepG2. Nature of the assay: Induction of apoptosis in human HepG2 cells assessed as early apoptotic cells at 0.5 uM after 24 hrs using annexin-V/FITC/propidium iodide staining by flow cytometry analysis (reference value: 2.05%). It counts as functional. The essentials:
as §1

The subject of assay [16] is HepG2. Kind of assay: Induction of apoptosis in human HepG2 cells assessed as necrotic cells at 0.5 uM after 24 hrs using annexin-V/FITC/propidium iodide staining by flow cytometry analysis (reference value: 0.51%). It counts as functional. The essentials:
as §1

Assay [17] concerns HepG2. Nature of the assay: Induction of apoptosis in human HepG2 cells assessed as late apoptotic cells at 1 uM after 24 hrs using annexin-V/FITC/propidium iodide staining by flow cytometry analysis (reference value: 3.16%). The format is functional. The procedure, abridged: as §1
Assay [18] is described as follows: Cytotoxicity against mouse BNL-CL2 cells at 10 uM after 48 hrs by MTT assay. The format is functional.
Assay [19] deals with HepG2. Nature of the assay: Cytotoxicity against human HepG2 cells by MTT assay. As to conditions: TDE = time-dependent effect. It counts as functional, cell-based. The essentials: (§3)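 HepG2 cells exposed to a range of concentrations for 24, 48 and 72 h. Viability then read by MTT. Data are means ± SD of at least three replicates from three independent experiments.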
In assay [20] the test system is HepG2. Nature of the assay: Ratio of berberine IC50 to compound IC50 for human HepG2 cells. It counts as functional.
Assay [21] has as its system HepG2. Kind of assay: Cytotoxicity against human HepG2 cells after 24 to 72 hrs by MTT assay. The format is functional, cell-based. The procedure, abridged: as §3
Assay [22] has as its system HepG2. Kind of assay: Induction of apoptosis in human HepG2 cells assessed as morphological changes at 0.5 to 1 uM after 24 hrs using Hoechst 33258 staining by fluorescence microscopic analysis. The format is functional, cell-based. The essentials: as §2

In the case of `CCCCCCCCOc1c(OC)ccc2cc3[n+](cc12)CCc1cc2c(cc1-3)OCO2`, the IC50 in the assay on HepG2 [1] is 0.19 µM; in the assay with HT-29 [2], 0.48 µM; in the assay with HepG2 [3], 0.1 µM; in the assay on HT-29 [4], 0.08 µM.
In the case of `CCCCOc1c(OC)ccc2cc3[n+](cc12)CCc1cc2c(cc1-3)OCO2`, the IC50 with HepG2 [1] was determined as 1.81 µM; with HT-29 [2], 4.41 µM; with HepG2 [3], 0.97 µM; with HT-29 [4] it was 0.87 µM.
With `COc1ccc2cc3[n+](cc2c1OC)CCc1cc2c(cc1-3)OCO2.[Cl-]` [BERBERINE CHLORIDE], the viability at 0.5 µM in the assay with HepG2 [5] turned out to be 90%. Besides, the Activity with HepG2 [6] is recorded as 6.4%; in the assay on HepG2 [7], 0.84%; in the assay with HepG2 [8], 3.77%; in the assay on HepG2 [9], 4.49%; with HepG2 [10], 2.99%; with HepG2 [11], 1.88%. Also, the Activity is on record as 4.39% with HepG2 [15], 1.17% with HepG2 [16] and 5.51% with HepG2 [17]. Besides, the IC50 in the assay with HepG2 [1] is 11.2 µM; in the assay with HT-29 [2] it was greater than 20 µM; with HepG2 [3], 8.32 µM; in the assay on HT-29 [4] it was 8.45 µM. Besides, the viability at 0.25 µM with HepG2 [12] turned out to be 89.8%. Also, the result in the assay on HepG2 [13] was Active. Besides, the viability at 1 µM in the assay with HepG2 [14] came to 88.8%.
Turning to `CCCCCCCCCCCCOc1c(OC)ccc2cc3[n+](cc12)CCc1cc2c(cc1-3)OCO2.[Br-]`, the IC50 with HepG2 [1] came to 0.26 µM; in the assay with HT-29 [2], 0.93 µM; in the assay with HepG2 [3] it was 0.1 µM; with HT-29 [4] it was 0.28 µM. Moreover, the Activity in assay [18] is recorded as less than 20%.
Take `COc1ccc2cc3[n+](cc2c1OC/C=C(\C)CC/C=C(\C)CCC=C(C)C)CCc1cc2c(cc1-3)OCO2.[Br-]`: in the assay with HepG2 [5], the viability at 0.5 µM was found to be 71.4%. Besides, the Activity is 3.2% in the assay on HepG2 [6]; 3.73% with HepG2 [7]; 2.39% with HepG2 [8]; 17.4% in the assay with HepG2 [9]; 1.66% with HepG2 [10]; “tde” with HepG2 [19]. The Activity in [18] was less than 20%; with HepG2 [11], 17.08%; in the assay on HepG2 [21], “Dose-dependent effect”; in the assay with HepG2 [15], 8.71%; in the assay with HepG2 [16], 2.48%; in the assay on HepG2 [17] it was 11.28%. Also, the IC50 is 0.21 µM in the assay on HepG2 [1], 1.82 µM in the assay with HT-29 [2], 0.08 µM in the assay with HepG2 [3] and 0.27 µM with HT-29 [4]. Also, the “Ratio IC50” value with HepG2 [20] is 104. The viability at 0.25 µM with HepG2 [12] stood at 91.4%. In addition, in the assay with HepG2 [14], the viability at 1 µM was determined as 69.2%. Also, the result with HepG2 [22] was Active.
For the compound `COc1ccc2cc3[n+](cc2c1OCC=C(C)C)CCc1cc2c(cc1-3)OCO2`, the IC50 was found to be 4.67 µM in the assay on HepG2 [1], 10.8 µM with HT-29 [2], 3.17 µM in the assay on HepG2 [3] and 1.75 µM in the assay on HT-29 [4].
Consider `COc1ccc2cc3[n+](cc2c1O)CCc1cc2c(cc1-3)OCO2` [BERBERRUBINE CHLORIDE], for which the IC50 with HepG2 [1], with HT-29 [2], in the assay with HepG2 [3] and with HT-29 [4] was greater than 50 µM in each case.
For the compound `COc1ccc2cc3[n+](cc2c1OC/C=C(\C)CCC=C(C)C)CCc1cc2c(cc1-3)OCO2`, the IC50 amounted to 0.21 µM in the assay on HepG2 [1], 1.21 µM with HT-29 [2], 0.17 µM with HepG2 [3] and 0.14 µM with HT-29 [4].
